Laboratory results from ChEMBL document CHEMBL1123537, “Carbocyclic analogues of 5-halocytosine nucleosides” (1986).
Converted amounts (≈) assume the structure as drawn.

What was measured:
[1] = test system: Epidermoid carcinoma cell line; assay: Compound was tested for its antiviral activity against Herpes Simplex Virus-1(HF strain) in human epidermoid carcinoma cells (H.Ep.-2) measured as virus rating (VR).; format: functional
Procedure, shortened: (§1)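 […] HSV-1 strain HF in human H.Ep.-2 monolayers (MEM, 5% calf serum growth, 2% FBS maintenance), 32 CCID50/well, in triplicate wells. Seven compound concentrations in half-log10 steps were used, cytotoxic to noncytotoxic. Plates were kept at 37 °C for 4 or 5 days; microscopic CPE was scored 0 (none) to 4 (100%) and a virus rating was calculated from the scores, with ara-A as positive control.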

[2] = test system: MDCK; assay: Compound was tested for antiviral activity against influenza virus (Ao) in MDCK cells; format: functional, Canis lupus familiaris
Procedure, shortened: (§2)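 MDCK monolayers were infected at 32 CCID50 per well, in triplicate, with seven serial half-log10 compound dilutions spanning cytotoxic to noncytotoxic levels. Media were reinforced BME or MEM with 2% FBS, or MEM with trypsin (15 or 10 μg/mL). Plates were held 4–5 days at 37 °C, CPE was scored 0–4, and VR, ratio to ribavirin VR, and MIC50 were derived.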

[3] = test system: Epidermoid carcinoma cell line; assay: Compound was tested for its potency against Herpes Simplex Virus-1(HF strain) in human epidermoid carcinoma cells; format: functional; procedure, shortened: as §1
[4] = test system: MDCK; assay: (§3) Compound was tested for its potency against influenza virus (Ao) in MDCK cells; format: functional; conditions: Canis lupus familiaris; procedure, shortened: as §2
[5] = test system: Vero; assay: Compound was tested for antiviral activity against Herpes Simplex Virus-2(MS strain) in vero cells (african green monkey kidney cells); format: functional, Chlorocebus sabaeus
[6] = test system: Vero; assay: Compound was tested for its potency against Herpes Simplex Virus-2 (MS strain) in vero cells (african green monkey kidney cells); format: functional; conditions: Chlorocebus sabaeus
[7] = Ratio of the VR of the C-cytosine nucleoside to the VR of ribavirin; format: functional
Procedure, shortened: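 Influenza A (A0/PR/8/34 in MDCK; A2/Aichi/2/68 in primary rhesus monkey kidney) CPE-inhibition in monolayers with various media (reinforced BME or MEM plus serum, or trypsin-containing MEM). Triplicate wells at 32 CCID50/well, seven serial half-log10 concentrations spanning cytotoxic to noncytotoxic, 37 °C 4 or 5 days. CPE scored 0–4 microscopically; VR by modified Ehrlich method, divided by concurrent ribavirin VR.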

[8] = test system: MDCK; assay: as §3; format: functional, Canis lupus familiaris; procedure, shortened: as §2
[9] = species: Oryctolagus cuniculus; assay: Compound was tested for antiviral activity against Herpes Simplex Virus-1 (377 strain) in primary rabbit kidney cells; format: functional
Procedure, shortened: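 Primary rabbit kidney monolayers (MEM; 5% calf serum growth, 2% FBS maintenance) were challenged with HSV-1 E-377 (TK+), 32 CCID50/well, in triplicate. Seven half-log10 dilutions ranged from cytotoxic to noncytotoxic, with cytotoxicity and uninfected controls. After 4–5 days at 37 °C, CPE was scored 0–4 and converted to VR; ara-A ratio and 50% CPE-inhibitory concentration (MIC50) were also determined.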

[10] = test system: Vero; assay: C(compound) was tested for antiviral activity against Herpes Simplex Virus-2(MS strain) in vero cells (african green monkey kidney cells); format: functional, Chlorocebus sabaeus

| Structure (SMILES) | VR [1] | VR [2] | VR [5] | MIC50 [6] | Ratio [7] | other results |
| --- | --- | --- | --- | --- | --- | --- |
| Nc1ccn(C2CC(CO)CC2O)c(=O)n1 (centres undefined) | 0 | 0.1 |  |  |  |  |
| Nc1ccn([C@@H]2C[C@H](CO)[C@@H](O)[C@H]2O)c(=O)n1 | 0.8 | 3.5 | 3.2 | 2.4 µg/mL (≈ 9.95 µM) | 0.73 | MIC50 [3]: 71 µg/mL (≈ 294 µM); MIC50 [4]: 2.6 µg/mL (≈ 10.8 µM) |
| Nc1nc(=O)n(C2CC(O)C(CO)C2)cc1Cl (centres undefined) |  |  | 0.7 | 270 µg/mL (≈ 1040 µM) |  |  |
| Nc1nc(=O)n(C2CC(CO)CC2O)cc1I (centres undefined) |  | 0 |  |  |  | VR [8]: 0.5 |
| Nc1ccn(C2CC(O)C(CO)C2)c(=O)n1 (centres undefined) | 0 | 0 |  | 44 µg/mL (≈ 195 µM) |  | MIC50 [9]: < 26 µg/mL; VR [9]: 2.6; VR [10]: 1.9 |
| Nc1nc(=O)n([C@@H]2C[C@H](CO)[C@@H](O)[C@H]2O)cc1I |  | 0.2 | 0 |  |  |  |
| Nc1nc(=O)n(C2CC(O)C(CO)C2)cc1I (centres undefined) | 0 |  | 1 | 340 µg/mL (≈ 968 µM) |  |  |
| Nc1ccn([C@@H]2C[C@H](CO)[C@@H](O)[C@@H]2O)c(=O)n1 | 0.6 | 0.8 | 2.4 | 13 µg/mL (≈ 53.9 µM) | 0.2 | MIC50 [3]: 95 µg/mL (≈ 394 µM); MIC50 [4]: 312 µg/mL (≈ 1290 µM); MIC50 [9]: 30 µg/mL (≈ 124 µM); VR [9]: 1.8 |
| Nc1nc(=O)n([C@@H]2C[C@H](CO)[C@@H](O)[C@@H]2O)cc1I | 0 |  | 2.2 | 197 µg/mL (≈ 537 µM) |  |  |
| Nc1nc(=O)n(C2CC(CO)C(O)C2O)cc1Br (centres undefined) |  | 1.5 |  |  | 0.36 | MIC50 [4]: 150 µg/mL (≈ 469 µM) |
| Nc1nc(=O)n(C2CC(CO)C(O)C2O)cc1Cl (centres undefined) |  | 0.4 |  |  | 0.1 |  |
| Nc1nc(=O)n(C2CC(O)C(CO)C2)cc1Br (centres undefined) | 0 |  | 2.6 | 62 µg/mL (≈ 204 µM) |  |  |
